Pf Dd2 growth – inhibitors of Plasmodium falciparum Dd2 growth; 94,000 tested, 2.3% active; P. falciparum Dd2 growth, SYBR Green, 72 h; stronger effect = lower value; activity change, % at 10 µM; in the data active = activity change below about -80%; inconclusive = no clear call, values can overlap the other calls
T cruzi growth-1 – blocks T. cruzi growth in NIH3T3 culture. T. cruzi beta-gal in NIH3T3, GalScreen luminescence, 90 h. inhibition, % at 8.34 µM. 77,000 tested, 5.9% active. AID 624255;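 active = mean inhibition above about 93%, with at least 55% of replicates each passing it, limit read from the data, passing the limit was not always enough; inconclusive = only one of those two conditions holds; inactive = neither condition holds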
IDH1 mut inh – inhibitors of human IDH1 R132H; O75874; IDH1 R132H reductase, diaphorase/resazurin fluorescence, 60 min; inhibition, % at 10 µM; 70,000 tested, 0.18% active; AID 624101; in the data active = inhibition above about 34%; inconclusive = no clear call, values can overlap the other calls; inactive = below about 11%
Target sequence (O75874 whole entry R132H): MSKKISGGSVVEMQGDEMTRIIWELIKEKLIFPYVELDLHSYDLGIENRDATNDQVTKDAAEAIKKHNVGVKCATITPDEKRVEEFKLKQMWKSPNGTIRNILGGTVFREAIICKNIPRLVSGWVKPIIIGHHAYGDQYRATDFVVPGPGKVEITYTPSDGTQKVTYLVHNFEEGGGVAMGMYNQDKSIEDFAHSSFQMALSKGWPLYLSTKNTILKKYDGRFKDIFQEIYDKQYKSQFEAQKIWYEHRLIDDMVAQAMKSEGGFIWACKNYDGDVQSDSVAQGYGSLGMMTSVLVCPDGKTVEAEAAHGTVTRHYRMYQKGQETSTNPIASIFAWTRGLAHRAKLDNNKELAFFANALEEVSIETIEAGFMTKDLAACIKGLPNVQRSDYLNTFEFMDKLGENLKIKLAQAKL
KDM4C inh – inhibitors of human demethylase GASC-1 KDM4C; Q9H3R0; GST-KDM4C 2-372, H3K9me3 peptide, LANCE TR-FRET; inhibition, % at 12.5 µM; 96,000 tested, 0.15% active; AID 720574;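 active = mean replicate inhibition above about 25%, with at least 55% of replicates also reaching it, limit read from the data, passing the limit was not always enough; inconclusive = only one of those two conditions met; inactive = neither condition met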
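reagent = H3K9me3 peptide substrate, Fe(II), 2-oxoglutarate | system = GST-tagged GASC-1 (JMJD2C) catalytic fragment, aa 2-372 | amount = enzyme final amount 10 nM | read-out = Fall in 671/618 emission ratio as inhibition | medium = HEPES buffer, pH 7.5, plus ascorbate | schedule = 30 min reaction, 60 min detection, RT | measured by = LANCE TR-FRET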
T cruzi growth-2 – inhibitors of T. cruzi proliferation. shares compounds with T cruzi growth-1. inhibition, % at 8.35 µM. T. cruzi beta-gal in NIH3T3, GalScreen luminescence, 90 h. 5,600 tested, 72% active;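 active = mean replicate inhibition above about 95% and at least 55% of replicates individually reaching it, limit read from the data; inconclusive = only one of the two criteria is met; inactive = neither criterion is met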
T cruzi growth-3 – inhibitors of T. cruzi proliferation. shares compounds with T cruzi growth-1. T. cruzi beta-gal in NIH3T3, GalScreen luminescence, 90 h. inhibition, % at 2.09 µM. 5,600 tested, 21% active. AID 651740;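 active = mean inhibition above about 95%, with at least 55% of replicates also reaching it, limit read from the data; inconclusive = meets just one of the two conditions; inactive = meets neither condition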
NIH3T3 tox – cytotoxicity in mouse NIH/3T3 fibroblasts | shares compounds with T cruzi growth-1 | NIH/3T3 viability, CellTiter-Glo ATP luminescence, 90 h | cytotoxicity (signal decrease), % at 8.35 µM | 5,600 tested, 14% active;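 active = mean signal decrease across replicates above about 35% based on untreated-well scatter, with enough replicates individually passing, limit read from the data; inconclusive = no rule stated though some were filed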
3T3 cytotox 2 – cytotoxicity in mouse NIH/3T3 fibroblasts. AID 651744. 5,600 tested, 56% active. inhibition, % at 24.9 µM. shares compounds with T cruzi growth-1. NIH/3T3 viability, CellTiter-Glo ATP luminescence, 90 h;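 active = mean loss of cell viability signal at or above a set limit, and enough replicates individually reaching it; inconclusive = meets only the mean limit or only the replicate share; inactive = meets neither condition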
A number is an active result; i = inactive; ? = inconclusive; nt = no result given; ! = not confirmed by another sample. Rows were chosen to be rich in hits. Some 5.8% of all compounds tested hit in one or more screens of this group.

SMILES | Pf Dd2 growth | T cruzi growth-1 | IDH1 mut inh | KDM4C inh | T cruzi growth-2 | T cruzi growth-3 | NIH3T3 tox | 3T3 cytotox 2
CN(C)C(=O)c1ccc(-c2ccc([C@H]3[C@@H](CO)N4CCCCN(C(=O)C5CCC5)C[C@H]34)cc2)cc1 | i | 113 | nt | nt | 97 | ? | i | i
COc1ccccc1CN1C[C@@H](C)[C@@H](OC)CN(C)C(=O)c2ccc(NC(C)=O)cc2OC[C@@H]1C | i | i | i | i | nt | nt | nt | nt
CCn1c(=O)c(C(=O)NCC2CCCO2)c(O)c2ccccc21 (stereo unspecified) | nt | nt | i | nt | nt | nt | nt | nt
C[C@H](CO)N1C[C@H](C)[C@@H](CN(C)Cc2ccc(Oc3ccccc3)cc2)Oc2ccc(NC(=O)c3ccncc3)cc2CC1=O | i | 97 | i | i | 111 | i | i | 106
Cc1ccc(NS(=O)(=O)c2cccc(C(=O)Nc3ccccc3C(=O)O)c2)cc1 | nt | nt | i | nt | nt | nt | nt | nt
C[C@@H]1CN([C@@H](C)CO)C(=O)c2c(c3ccccc3n2C)-c2ccccc2CO[C@@H]1CN(C)C(=O)N[C@H](C)c1ccccc1 | i | i | i | i | nt | nt | nt | nt
CC(=O)Nc1ccc(NC(=O)CN(c2cc(C(F)(F)F)ccc2Cl)S(C)(=O)=O)cc1 | nt | nt | i | nt | nt | nt | nt | nt
CC(C)(C(=O)Oc1ccccc1)S(=O)(=O)c1ccc(C(F)(F)F)cn1 | nt | nt | i | nt | nt | nt | nt | nt
COCC(=O)N1CC[C@@H]2[C@H]1c1cc(-c3ccccc3)ccc1N(C)[C@@H]2CO | i | 108 | nt | i | 96 | i | i | i
O=C(Nc1ccccc1)N1CCCCN2[C@H](CO)[C@H](c3ccc(-c4ccccc4)cc3)[C@@H]2C1 | i | 112 | nt | i | 109 | i | i | i
COc1ccc(C#Cc2cnc3c(c2)C(=O)N([C@H](C)CO)C[C@H](C)[C@H](CN(C)C)O3)cc1 | i | 100.8 | i | i | i | i | i | 65.1
Cc1ccc(C(=O)C2C(=O)C(=O)N(Cc3ccco3)C2c2ccc(F)cc2)o1 (stereo unspecified) | nt | nt | i | nt | nt | nt | nt | nt
C[C@@H]1CN([C@H](C)CO)C(=O)c2cccc(NC(=O)Nc3ccccc3)c2O[C@H]1CN(C)Cc1ccc(C(F)(F)F)cc1 | i | i | i | i | nt | nt | nt | nt
C[C@@H]1CCCCO[C@@H](CN(C)S(=O)(=O)c2ccc(Cl)cc2)[C@H](C)CN([C@@H](C)CO)C(=O)c2cc(NC(=O)Nc3ccc4c(c3)OCO4)ccc2O1 | i | 102.7 | i | i | 110.5 | i | i | i
C[C@@H]1CN([C@@H](C)CO)S(=O)(=O)c2ccc(/C=C/c3ccccc3)cc2O[C@@H]1CN(C)Cc1cncnc1 | i | 108.1 | i | i | ? | i | 57.8 | 70.0
Cn1cnc(S(=O)(=O)N2CCCCN3[C@H](CO)[C@H](c4ccc(-c5ccccc5)cc4)[C@@H]3C2)c1 | i | i | nt | i | nt | nt | nt | nt
C[C@H]1CN([C@@H](C)CO)C(=O)c2cc(C#Cc3ccccn3)cnc2O[C@@H]1CN(C)Cc1cncnc1 | i | 111.0 | i | i | 108.3 | i | i | i
C[C@@H]1CN([C@H](C)CO)C(=O)Cc2cc(NC(=O)Nc3ccc4c(c3)OCO4)ccc2O[C@H]1CN(C)C(=O)Nc1ccc(C(F)(F)F)cc1 | i | i | i | i | nt | nt | nt | nt
C[C@H](O)C#Cc1ccc2c(c1)O[C@@H](CN(C)Cc1ccc(-c3ccccc3)cc1)[C@H](C)CN([C@@H](C)CO)S2(=O)=O | i | 113! | i | i | 101 | 99 | 114 | 108
O=C(C[C@@H]1CC[C@@H]2[C@H](COC[C@H](O)CN2Cc2cccc(C(F)(F)F)c2)O1)NCc1ccc(Cl)cc1 | i | i | nt | i | nt | nt | nt | nt
CCC(=O)N1CC[C@H]2[C@@H]1c1cc(C#Cc3ccccc3OC)ccc1N(C)[C@H]2CO | i | 99 | nt | i | 110 | i | i | i
COc1ccc2c(c1)C(C)CC(C)(C)N2C(=O)CSc1nc2ccccc2[nH]1 (stereo unspecified) | nt | nt | i | nt | nt | nt | nt | nt
COC(=O)c1c(C)nc(C)c(C(=O)OC)c1-c1csc(S(=O)(=O)N2CCSCC2)c1 | nt | nt | i | nt | nt | nt | nt | nt
CCc1c(C)sc(NC(=O)COc2ccc(Cl)cc2)c1C(N)=O | nt | nt | i | nt | nt | nt | nt | nt
C[C@@H]1CCCCO[C@H](CN(C)C(=O)Nc2ccc(C(F)(F)F)cc2)[C@@H](C)CN([C@@H](C)CO)C(=O)c2cc(NC(=O)NC3CCCCC3)ccc2O1 | -90 | 121 | nt | i | 105 | 115 | i | i
SMILES | Pf Dd2 growth | T cruzi growth-1 | IDH1 mut inh | KDM4C inh | T cruzi growth-2 | T cruzi growth-3 | NIH3T3 tox | 3T3 cytotox 2
C[C@@H]1CCCCO[C@@H](CN(C)Cc2ccc(C(F)(F)F)cc2)[C@@H](C)CN([C@@H](C)CO)C(=O)c2cc(NC(=O)C3CCCCC3)ccc2O1 | i | ? | i | i | 102 | i | i | i
Cc1ccc(-c2ccc3c(c2)O[C@H](CN(C)Cc2ccc(F)cc2)[C@@H](C)CN([C@H](C)CO)S3(=O)=O)cc1 | i | 98.4 | i | i | 102.4 | 100.0 | 46.1 | 104.0
O=C(CN1CCOCC1)N1CCCCN2[C@@H](CO)[C@@H](c3ccc(C#Cc4ccccc4F)cc3)[C@@H]2C1 | i | 107 | nt | i | 98 | i | ? | 100
Cc1nc2ccccc2n1CC(O)COc1ccc(C(C)C)cc1 (stereo unspecified) | nt | nt | i | nt | nt | nt | nt | nt
Cc1ccc(-c2ccc([C@H]3[C@@H](CO)N4CCCCN(C(=O)Nc5cccc(F)c5)C[C@H]34)cc2)cc1 | i | 106.5 | nt | i | 109.5 | 115.2 | 118.6 | 104.8
O=C(C[C@@H]1CC[C@@H](NS(=O)(=O)c2ccc(F)cc2)[C@H](CO)O1)N1CCc2ccccc2C1 | i | 104 | i | i | i | i | i | i

Assay outcomes from PubChem.
